Laboratory results: ChEMBL document CHEMBL1153115, “Synthesis, antimalarial activity and cytotoxicity of 4-aminoquinoline-triazine conjugates” (Bioorg Med Chem Lett, 2010)

Experiments:
Plasmodium falciparum [1] = experiment: Antiplasmodial activity against chloroquine-sensitive Plasmodium falciparum D6 by LDH release assay; type: functional, organism-based
Plasmodium falciparum [2] = experiment: Antiplasmodial activity against chloroquine-resistant Plasmodium falciparum W2 by LDH release assay; type: functional, organism-based
[3] = Selectivity index, IC50 for african green monkey (Cercopithecus aethiops) Vero cells to IC50 for chloroquine-sensitive Plasmodium falciparum D6; type: functional
Summary of the method: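 The selectivity index of antimalarial activity was calculated from Vero cell cytotoxicity relative to the antiplasmodial IC50 against each P. falciparum clone (D6 or W2).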

[4] = Selectivity index, IC50 for african green monkey (Cercopithecus aethiops) Vero cells to IC50 for chloroquine-resistant Plasmodium falciparum W2
[5] = Cytotoxicity against pig LLC-PK11 cells; type: cell-based; conditions: Sus scrofa
Summary of the method: (§1)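 Cytotoxicity was run in parallel on three mammalian lines: LLC-PK11 (pig kidney epithelial cells), HepG2 (human hepatoma cells) and Vero (monkey kidney […]). Compounds with no cytotoxicity up to the highest tested concentration, 48, were recorded as NC.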

HepG2 = experiment: Cytotoxicity against human HepG2 cells; type: cell-based; summary of the method: as §1
Vero = experiment: Cytotoxicity against african green monkey Vero cells; type: cell-based; conditions: Chlorocebus sabaeus; summary of the method: as §1

Compound	IC50 (Plasmodium falciparum [1])	IC50 (Plasmodium falciparum [2])	Selectivity Index [3]	Selectivity Index [4]	IC50 [5]	IC50 (HepG2)	IC50 (Vero)
C[C@@H]1CC[C@H]2[C@@H](C)C(=O)O[C@@H]3O[C@@]4(C)CC[C@@H]1[C@]32OO4 [ARTEMISININ]	30 nM	25 nM	>500	>670	–	–	–
COc1cccc2c1C(=O)c1c(O)c3c(c(O)c1C2=O)C[C@@](O)(C(=O)CO)C[C@@H]3O[C@H]1C[C@H](N)[C@H](O)[C@H](C)O1 [DOXORUBICIN]	–	–	–	–	850 nM	420 nM	20000 nM
Clc1ccc2c(NCCCNc3nc(NC4CCCCC4)nc(N4CCCCC4)n3)ccnc2c1	1740 nM	2220 nM	19.7	15.4	10500 nM	8300 nM	34300 nM
COc1cc(Nc2nc(NCCCNc3ccnc4cc(Cl)ccc34)nc(N3CCOCC3)n2)cc(OC)c1	250 nM	220 nM	130.8	148.6	8300 nM	25400 nM	32700 nM
